This is an account of results in ChEMBL document CHEMBL1153967, “Discovery of substituted 4-anilino-2-arylpyrimidines as a new series of apoptosis inducers using a cell- and caspase-based high throughput screening assay. 2. Structure-activity relationships of the 2-aryl group” (Bioorg Med Chem Lett, 2009).

The test system of test [1] is T47D. Briefly: Induction of apoptosis in human T47D cells assessed as caspase activation after 48 hrs by HTS assay. The test is classed as functional, cell-based. The method in brief:
(§1)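 Cell-based caspase-3 activation HTS read with a proprietary fluorescent caspase-3 substrate in T47D, HCT116 and SNU398 cells. Compounds applied for 48 h, highest level 10 µM. EC50 reported as mean ± SEM of three or more experiments.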

The subject of test [2] is HCT-116. Briefly: Induction of apoptosis in human HCT116 cells assessed as caspase activation after 48 hrs by HTS assay. The class given is functional, cell-based. Conditions: HCT-116, 48 h. The method in brief: as §1
Test [3] has as its system SNU-398. Briefly: Induction of apoptosis in human SNU398 cells assessed as caspase activation after 48 hrs by HTS assay. The class given is functional, cell-based. The following applies: SNU-398, 48 h. The method in brief: as §1
Test [4] has as its system T47D. The test is described as follows: Growth inhibition of human T47D cells after 48 hrs. The test is classed as functional. The method in brief: (§2)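 96-well growth-inhibition (GI50) format, run in parallel in T47D breast, HCT116 colon and SNU398 hepatocellular carcinoma cells.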
For test [5], the system named is HCT-116. Briefly: Growth inhibition of human HCT116 cells after 48 hrs. The class given is functional. Conditions: HCT-116, 48 h. An outline of the steps:
as §2

Test [6] has as its system SNU-398. The test is described as follows: Growth inhibition of human SNU398 cells after 48 hrs. The following applies: SNU-398, 48 h. The test is classed as functional. An outline of the steps: as §2
For test [7], the system named is T47D. Briefly: Induction of apoptosis in human T47D cells assessed as accumulation at subG1 phase at 0.05 uM after 24 hrs by flow cytometry analysis. The class given is functional. The method in brief:
(§3)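 T47D cells treated at 0.05 µM for 24 h or 48 h at 37 °C alongside untreated controls. Cells stained with propidium iodide and analysed by flow cytometry. Percentages in sub-G1, G1, S and G2/M read from DNA-content histograms.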

The subject of test [8] is T47D. Briefly: Induction of apoptosis in human T47D cells assessed as accumulation at G1 phase at 0.05 uM after 24 hrs by flow cytometry analysis. The test is classed as functional. An outline of the steps:
as §3
For orientation: Flow cytometry measures light scatter and fluorescence of single cells or particles in a stream.

Test [9] has as its system T47D. The test is described as follows: Induction of apoptosis in human T47D cells assessed as accumulation at S phase at 0.05 uM after 24 hrs by flow cytometry analysis. The test is classed as functional. An outline of the steps: as §3
For test [10], the system named is T47D. Briefly: Induction of apoptosis in human T47D cells assessed as accumulation at G2/M phase at 0.05 uM after 24 hrs by flow cytometry analysis. The test is classed as functional. The method in brief: as §3
Test [11] deals with T47D. The test is described as follows: Induction of apoptosis in human T47D cells assessed as accumulation at subG1 phase at 0.05 uM after 48 hrs by flow cytometry analysis. The test is classed as functional. An outline of the steps:
as §3

Test [12] has as its system T47D. The test is described as follows: Induction of apoptosis in human T47D cells assessed as accumulation at G1 phase at 0.05 uM after 48 hrs by flow cytometry analysis. The class given is functional. The method in brief: as §3
The test system of test [13] is T47D. The test is described as follows: Induction of apoptosis in human T47D cells assessed as accumulation at S phase at 0.05 uM after 48 hrs by flow cytometry analysis. The class given is functional. An outline of the steps:
as §3

The subject of test [14] is T47D. The test is described as follows: Induction of apoptosis in human T47D cells assessed as accumulation at G2/M phase at 0.05 uM after 48 hrs by flow cytometry analysis. The class given is functional. An outline of the steps:
as §3

Test [15] can be described thus: Inhibition of tubulin polymerization.
Test [16] is described as follows: Inhibition of tubulin polymerization up to 50 uM.

pEC50, pIC50: −log10 of the molar value. Activity calls are given as the source filed them. No cut-off for these calls is given here. Bounds are passed on as bounds.

In the case of `COc1cc(Nc2cc(C(F)(F)F)nc(-c3cccnc3)n2)cc(OC)c1`, the figures for the pEC50 in [1], in test [2] and in test [3] were 7.09, 5.54 and 5.85, respectively. Further, the GI50 in test [4] turned out to be 61 nM; in test [5], 1300 nM; in test [6], 1000 nM.
Take `COc1ccc(OC)c(Nc2cc(C(F)(F)F)nc(-c3ccccn3)n2)c1`: the pEC50 in test [1] is 7.74; in [2], 6.72; in test [3], 6.96.
For the molecule `Cc1ccc(O)cc1Nc1cc(C(F)(F)F)nc(-c2ccncc2)n1`, the negative-log EC50 (pEC50) in test [1] is 7.32; in test [2] it was 5.70.
Consider `COc1ccc(Oc2ccccc2)cc1Nc1cc(C(F)(F)F)nc(-c2cccnc2)n1`, for which the negative logarithm of the EC50 (pEC50) in test [1] was 5.82; in [2], 5.48; in test [3], 5.30.
Regarding `COc1cc(Nc2cc(C(F)(F)F)nc(-c3cnccn3)n2)cc(OC)c1`, the pEC50 in test [1] is 6.89; in test [2] it was less than 5.00; in [3] it was less than 5.00.
As to `COc1cccc(Nc2nc(-c3ccccn3)ncc2OC)c1`, the pEC50 in test [1], in test [2] and in test [3] was less than 5.00 in each case.
Regarding `Oc1ccc(Cl)c(Nc2cc(C(F)(F)F)nc(-c3ccncc3)n2)c1`, the pEC50 in test [1] was 7.11; in [2], 5.96.
Take `COc1ccc(C)cc1Nc1cc(C(F)(F)F)nc(-c2cccnc2)n1`: the figures for the pEC50 in [1], in test [2] and in test [3] were 7.02, 6.89 and 6.89, respectively.
Regarding `COc1ccc(OC)c(Nc2cc(-c3ccccn3)nc(-c3ccccn3)n2)c1`, the pEC50 in test [1] is 6.38; in [2], 6.48; in test [3], 6.80. The values for the GI50 in [4], in test [5] and in [6] were 240 nM, 130 nM and 410 nM, respectively.
On to `Oc1cccc(Nc2cc(C(F)(F)F)nc(-c3ccncc3)n2)c1`, for which the negative-log EC50 (pEC50) was 6.17 in test [1] and 5.51 in [2].
On to `Cc1ccc(O)cc1Nc1cc(C(F)(F)F)nc(-c2cnccn2)n1`, for which the pEC50 in test [1] was 6.72; in [2] it was less than 5.00; in test [3], less than 5.00.
In the case of `COc1ccc(OC)c(Nc2cc(C(F)(F)F)nc(-c3cccnc3)n2)c1`, the negative-log EC50 (pEC50) in test [1] is 7.62; in test [2], 6.77; in [3] it was 6.89. The results for the GI50 in test [4], in test [5] and in test [6] were 95 nM, 180 nM and 68 nM, respectively. The Activity in [7] came to 7%; in [8], 32%; in [9], 6%; in [10], 53%; in test [11] it was 19%; in test [12] it was 31%. The Activity in [13] is reported as 7%; in test [14], 43%. Also, the negative logarithm of the IC50 (pIC50) in test [15] was 6.30.
As for `COc1ccc(Cl)cc1Nc1cc(C(F)(F)F)nc(-c2cccnc2)n1`, the negative logarithm of the EC50 (pEC50) in [1] is 6.44; in test [2] it was 6.21; in [3], 6.36.
As to `COc1ccc(OC)c(Nc2nc(-c3ccccn3)ncc2OC)c1`, the pEC50 in test [1], in [2] and in test [3] was less than 5.00 throughout.
Consider `Cc1ccc(O)cc1Nc1cc(C(F)(F)F)nc(-c2cccnc2)n1`, for which the negative logarithm of the EC50 (pEC50) in test [1] is 7.06; in test [2], less than 5.00; in test [3] it was 5.26.
On to `COc1cccc(Nc2cc(C(F)(F)F)nc(C3CCCCN3)n2)c1` (stereo not drawn), for which the pEC50 in test [1], in [2] and in test [3] was less than 5.00 throughout.
For the molecule `COc1ccc(Nc2cc(C(F)(F)F)nc(-c3ccncc3)n2)cc1`, the pEC50 in [1], in test [2] and in [3] was less than 5.00 throughout.
`COc1cccc(Nc2cc(C(F)(F)F)nc(-c3ccccn3)n2)c1`: the results for the pEC50 in [1], in test [2] and in [3] were 6.44, 5.22 and 5.43, respectively.
As for `COc1ccc(Nc2cc(C(F)(F)F)nc(-c3cccnc3)n2)cc1`, the negative-log EC50 (pEC50) in test [1], in test [2] and in test [3] was less than 5.00 each time.
Regarding `COc1ccc(Cl)c(Nc2cc(C(F)(F)F)nc(-c3cccnc3)n2)c1`, the negative-log EC50 (pEC50) is 6.85 in test [1], 6.03 in [2] and 6.09 in test [3].
`Oc1ccc(Cl)c(Nc2cc(C(F)(F)F)nc(-c3cccnc3)n2)c1`: the pEC50 in test [1] was 6.64; in [2], less than 5.00; in test [3], less than 5.00.
For `FC(F)(F)c1cc(Nc2cccc(-c3ccccc3)c2)nc(-c2cccnc2)n1`, the negative-log EC50 (pEC50) in [1], in test [2] and in test [3] was less than 5.00 each time.
As to `COc1ccc(C)c(Nc2cc(C(F)(F)F)nc(-c3ccncc3)n2)c1`, the negative-log EC50 (pEC50) in test [1] is 7.60; in test [2], 6.92.
`COc1cccc(Nc2cc(C(F)(F)F)nc(-c3cccnc3)n2)c1`: the pEC50 in [1] is 6.47; in test [2], less than 5.00; in test [3] it was less than 5.00. For the same molecule, the results for the GI50 in test [4], in test [5] and in test [6] were 94 nM, more than 10000 nM and 6400 nM, respectively. In test [16], the result was inactive.
Consider `Oc1cccc(Nc2cc(C(F)(F)F)nc(-c3cccnc3)n2)c1`, for which the pEC50 was 6.01 in [1], less than 5.00 in [2] and less than 5.00 in [3].
Turning to `COc1ccc(OC)c(Nc2cc(C(F)(F)F)nc(-c3cnccn3)n2)c1`, the negative logarithm of the EC50 (pEC50) was 7.32 in test [1], 6.39 in [2] and 6.55 in test [3].
`COc1cccc(Nc2cc(C(F)(F)F)nc(-c3ccccc3)n2)c1`: the pEC50 in test [1], in test [2] and in test [3] was less than 5.00 throughout.
Regarding `COc1cc(Nc2cc(C(F)(F)F)nc(-c3ccncc3)n2)cc(OC)c1`, the pEC50 in test [1] is 7.47; in test [2] it was 6.62. The 50% growth inhibitory concentration (GI50) in test [4] worked out at 36 nM; in test [5], 270 nM; in test [6], 270 nM.
Consider `Cc1ccc(C)c(Nc2cc(C(F)(F)F)nc(-c3ccncc3)n2)c1`, for which the negative-log EC50 (pEC50) in [1] was 6.92; in test [2] it was 6.21.
In the case of `COc1ccc(Cl)c(Nc2cc(C(F)(F)F)nc(-c3c(Cl)cncc3Cl)n2)c1`, the negative-log EC50 (pEC50) in test [1], in [2] and in [3] was less than 5.00 in each case.
Take `COc1ccc(N2CCCCC2)c(Nc2cc(C(F)(F)F)nc(-c3cccnc3)n2)c1`: the pEC50 in test [1], in test [2] and in [3] was less than 5.00 each time.
Consider `FC(F)(F)c1cc(Nc2cccc(Cl)c2)nc(-c2cccnc2)n1`, for which the pEC50 in test [1], in [2] and in test [3] was less than 5.00 each time.
As for `COc1ccc(C)cc1Nc1cc(C(F)(F)F)nc(-c2ccncc2)n1`, the pEC50 in test [1] was 7.12; in [2], 6.80.
In the case of `COc1cccc(Nc2cc(C(F)(F)F)nc(-c3ccncc3)n2)c1`, the pEC50 in [1] is 5.89; in test [2] it was less than 5.00; in test [3], less than 5.00.
Regarding `COc1ccc(Cl)c(Nc2cc(C)nc(N3CCOCC3)n2)c1`, the negative-log EC50 (pEC50) in [1], in test [2] and in [3] was less than 5.00 in each case.
For `COc1ccc(Cl)c(Nc2cc(C(F)(F)F)nc(-c3ccncc3)n2)c1`, the negative-log EC50 (pEC50) was 7.00 in test [1] and 6.02 in test [2].
Regarding `Oc1ccc(Cl)c(Nc2cc(C(F)(F)F)nc(-c3cnccn3)n2)c1`, the negative logarithm of the EC50 (pEC50) in [1] was 6.25; in test [2], less than 5.00; in test [3], less than 5.00.

As a reminder, the pEC50 is −log10 of the EC50, conventionally taken in molar units. What is called GI50 is the concentration giving 50% growth inhibition. As usually defined, the pIC50 is the IC50 on a negative log10 scale, so that one unit is a factor of ten. A low value points to a large IC50.
